Screening results: PubChem, several laboratories
JNK3 blocker = blocks human JNK3 kinase activity; P53779; purified JNK3 kinase activity, HTS; inhibition, % at 8 µM; actives 0.61% (n = 60,000); AID 746; in the data active = inhibition above about 17%;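 also: 0% = DMSO and 100% = reference inhibitor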
M1 antagonist = antagonists of rat M1 muscarinic receptor; B-score at 10 µM; CHO-M1 cells, Fluo-4 calcium, ACh EC80 antagonist mode; hits give low values; AID 628; actives 3.4% (n = 64,000); P08482;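 active = calcium fluorescence response, raw or row-and-column corrected B-score, differing from the plate sample mean either way at a set confidence level, mostly lower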
M1 ag = agonists of M1 muscarinic receptor; CHO-M1 cells, Fluo-4 calcium fluorescence, agonist mode; hits give high values; actives 3% (n = 64,000); B-score at 10 µM; AID 626;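 active = fluorescence rise, raw or as B-score row- and column-corrected plate score, outside the 99.7% band of its plate's samples, either direction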
HER2 expr 66K = Her2 kinase expression inhibition; HER2 level % of control, % at 10 µM; P04626; AID 645; actives 0.69% (n = 65,000); SKBR-3 HER2 protein level, AlphaScreen, 18-24 h; hits give low values;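 active = HER2 level under 5% of the carrier-only control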;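 also: 100% = DMSO carrier and 0% = 500 nM PU-H71 HSP90 inhibitor; lower value means stronger loss of Her2 protein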
HEK293 NFkB inh = inhibitors of the PMA/ionomycin-induced NF-kB reporter in HEK293 cells; inhibition, % at 3 µM; HEK-293 NF-kB luciferase reporter, luminescence; AID 465; actives 0.21% (n = 62,000);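 active = inhibition above the mean of all tested compounds plus 3 SD, cut at about 40% in these data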;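 also: 0% = stimulated DMSO wells and 100% = 10 µM reference inhibitor 5653914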
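Signal: luciferase luminescence; Material: HEK-293 cells with stable firefly luciferase reporter driven by four HIV NF-kB elements; Probe or stimulus: PMA with ionomycin; Replication: tested once; Times: 1 h compound pretreatment, then 16 h stimulation at 37 °C, 5% CO2; Benchmarks: DMSO and 10 µM reference inhibitor; Evaluation: per-plate % inhibition versus controls.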
BAP1 inh = inhibitors of human BAP1 deubiquitinase; calls only at 20 µM; recombinant BAP1, Ub-AMC hydrolysis fluorescence kinetic; hits give low values; AID 436; actives 0.48% (n = 72,000); Q92560;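 active = activity remaining at or below 50% of control, provided the compound also passes the data quality filters; inactive = the rest, including low values that fail the filters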;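 also: 100% = DMSO wells rate and 0% = substrate alone blank rate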
Target sequence (Q92560 whole entry, looked up): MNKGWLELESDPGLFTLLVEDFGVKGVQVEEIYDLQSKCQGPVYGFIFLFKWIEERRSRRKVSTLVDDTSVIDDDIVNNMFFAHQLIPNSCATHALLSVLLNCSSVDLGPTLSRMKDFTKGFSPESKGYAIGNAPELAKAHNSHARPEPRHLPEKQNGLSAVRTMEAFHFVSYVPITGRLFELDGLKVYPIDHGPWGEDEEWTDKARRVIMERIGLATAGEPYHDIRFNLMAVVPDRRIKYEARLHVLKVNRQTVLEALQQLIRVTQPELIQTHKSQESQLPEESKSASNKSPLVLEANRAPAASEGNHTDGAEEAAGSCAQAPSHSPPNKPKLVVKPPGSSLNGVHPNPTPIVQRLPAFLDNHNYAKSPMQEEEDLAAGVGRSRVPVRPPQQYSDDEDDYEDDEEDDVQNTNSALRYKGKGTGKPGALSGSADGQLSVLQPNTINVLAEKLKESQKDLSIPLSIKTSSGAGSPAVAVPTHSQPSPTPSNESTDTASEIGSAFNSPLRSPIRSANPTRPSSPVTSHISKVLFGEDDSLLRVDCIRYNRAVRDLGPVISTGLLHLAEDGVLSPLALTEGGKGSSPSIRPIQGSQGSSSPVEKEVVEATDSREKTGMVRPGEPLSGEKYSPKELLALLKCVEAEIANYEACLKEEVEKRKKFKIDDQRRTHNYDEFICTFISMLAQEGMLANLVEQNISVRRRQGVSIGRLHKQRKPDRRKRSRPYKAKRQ
Numbers without * were called inactive; i = inactive; · = no result shown; + = active, no number. Only some compounds are listed: those with a hit (about 6.6% of all), similar ones and a draw of the others.

SMILES	JNK3 blocker	M1 antagonist	M1 ag	HER2 expr 66K	HEK293 NFkB inh	BAP1 inh
N#Cc1ccc(NC(=O)c2cc3cc4c5c(c3oc2=N)CCCN5CCC4)cc1	-13	0.19	166*	76	-3	i
CCN(CC)CC(=O)n1c2c(c3ccccc31)CCCC2	-5	0.00065	0.8	96	-2	i
Cc1sc2ncnc(SCc3ccco3)c2c1C	-10	0.2	1.4	17	5	i
N#CCCC12CCCCC1=Nc1ccccc12 (configuration not stated)	19*	-0.67	-1	101	9	i
Cc1cc(C)n(-c2nc(SCC(=O)NCC3CCCO3)c3c4c(sc3n2)CCCC4)n1 (configuration not stated)	-3	-0.2	-0.54	100	7	i
CCC(C(=O)NC1CCCC1)N(C(=O)Cn1nnc(-c2ccc(C)o2)n1)c1cnc2ccccc2c1 (configuration not stated)	-4	-0.81	-1	-8.5*	13	i
CCOC(=O)C1CCN(Cc2ccc(C(=O)OC)cc2)CC1	5	-5.6*	41*	105	3	i
COc1ccc(Cn2nnnc2C(c2cccs2)N2CCOCC2)cc1 (configuration not stated)	-3	2.3*	-0.0052	112	18	i
C=CCN(c1ccccc1)S(=O)(=O)c1ccc2c(c1)oc(=O)n2C	6	-1.9	-2	107	5	i
O=C(CCCCCn1c(SCc2ccncc2)nc2ccccc2c1=O)NCc1ccco1	18*	0.27	1.4	146	12	i
COc1ccccc1C(=O)N1CCN(c2cccc(Cl)c2)CC1	·	0.14	-0.31	41	40*	·
COc1ccc(-n2cnnc2SCC(=O)c2cc(C)n(Cc3cccs3)c2C)cc1	-1	-0.22	-0.045	-21*	19	i
O=C(Nc1nnc(COc2ccc([N+](=O)[O-])cc2)s1)c1ccccc1I	·	·	·	·	·	i
Cc1ccc(C(CC(=O)c2ccco2)SCCO)cc1 (configuration not stated)	0	-0.21	0.076	-1.4*	6	i
COc1ccc(-c2nnc(-c3ccc(Br)o3)o2)cc1OC	25*	0.67	1.5	188	3	i
O=C(Nc1ccc2snnc2c1)N1CCN(c2ccccc2)CC1	·	-0.54	0.068	154	·	i
CC(C)N(CCC(=O)c1ccc2ccccc2c1)Cc1ccccc1	·	·	·	·	·	+
Cc1c(Cl)ccc2c1NC(=O)C21NC(CCC(N)=O)[C@H]2C(=O)N(c3ccc(Cl)cc3)C(=O)[C@H]21 (some centres not stated)	0	1.8*	0.42	52	-2	i
COc1ccccc1CN1CCN(Cc2cccc([N+](=O)[O-])c2)CC1	·	·	·	·	·	i
c1ccc(CC2NCCc3c2[nH]c2ccccc32)cc1 (configuration not stated)	·	·	·	·	·	i
COc1ccc2nc(NCCCNC(=O)c3cc(OC)c(OC)c(OC)c3)c(C#N)cc2c1	-3	-0.79	15*	108	16	i
O=C(CN1CCOCC1)Nc1ccccc1-c1ccccc1	-1	-0.081	-0.67	95	-2	i
O=C(Nc1ccc(F)c([N+](=O)[O-])c1)c1ccc(-c2ccccc2)o1	·	·	·	·	·	i
CCOC(=O)C1CCCN(C(=O)c2cn(C)c3ccc(S(=O)(=O)N(C)C)cc3c2=O)C1 (configuration not stated)	-4	0.97*	0.22	108	8	i
COCCOC(=O)C1=C(C)NC2=C(C(=O)CC(c3ccc(Cl)cc3)C2)C1c1ccc(N(C)C)cc1 (configuration not stated)	·	·	·	·	·	i
SMILES	JNK3 blocker	M1 antagonist	M1 ag	HER2 expr 66K	HEK293 NFkB inh	BAP1 inh
CCc1ccc(-c2nc(CN3CCC(C(=O)NCCN(CC)c4ccccc4)CC3)c(C)o2)cc1	6	0.46	1.1	-13*	10	i
COc1ccccc1-n1c(SCC(=O)NC(C)(C)C)nc(O)cc1=O	-4	1.2	-0.92	-39*	7	i
CNS(=O)(=O)c1cccc(C(=O)NCC(c2cccs2)N(C)C)c1 (configuration not stated)	·	-0.77	0.69	148	-1	·
COc1ccc(Cn2c(SCC(=O)NCc3ccco3)nc3ccsc3c2=O)cc1	·	0.0047	0.32	61	17	i
O=C(CSc1ccc2nnc(-c3cccnc3)n2n1)NCc1ccc2c(c1)OCO2	3	0.23	1.1	-17*	6	i
CCOC(=O)c1ccc(NC(=O)c2ccc(N)cc2)cc1	·	·	·	·	·	i
CCN(CCNC(=O)C1CCN(Cc2nc(-c3cccc(Cl)c3)oc2C)CC1)c1ccccc1	0	0.46	0.9	-13*	-4	i
